For this experiment, the system named is OVCAR-4. The experiment in a line: Cytotoxicity against human OVCAR4 cells assessed as cell growth at 10 uM after 48 hrs by SRB assay relative to control. The class given is functional. The settings on record: OVCAR-4, 48 h, read-out: Activity. The gist of the method: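 This was the NCI primary screen, with compound added once at 10⁻⁵ M and cultures incubated for 48 h. The endpoint was sulforhodamine B protein staining. Results are expressed as percent growth of treated cells relative to untreated control cells.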
Background: Sulforhodamine B stains cellular protein and so reports cell mass.

As for `COc1ccc(C2CC(c3ccc4ccccc4c3)=NN2C2SC(=O)N(CN3CCOCC3)C2=O)cc1` (stereo unspecified), the growth at 10 µM was determined as 67.5%.

(Values after ChEMBL document CHEMBL2412956, “Synthesis and biological activity evaluation of 5-pyrazoline substituted 4-thiazolidinones” (Eur J Med Chem, 2013).)
